Test results reported in PMC6247064 (Cancer Science, 2018).

System: Japanese patients with advanced solid tumors
Test: Phase 1 study: safety, tolerability, DLT and treatment-emergent adverse events
Format: in vivo, human
Summary of the method: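 Open-label single-arm dose levels of 80 or 105 mg/m2 IV were given on day 1 of 14-day cycles, with at most 6 patients per level. Adverse events were graded by CTCAE v4.03. DLTs were related events in cycle 1 meeting predefined hematologic or nonhematologic criteria. Tolerability required a cycle 1 DLT rate <33%. Primary G-CSF prophylaxis was barred during DLT evaluation; G-CSF was allowed for treatment-emergent neutropenia and as secondary prophylaxis.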

Compound: COc1cccc(OCCCN)c1-c1cc(Nc2cnc(C#N)cn2)n[nH]1 [Prexasertib]
- TEAE related to study treatment: Lung infection (105 mg/m^2 N = 6, Grade 3 + 4): 0 n (%)
- TEAE related to study treatment: Lymphocytopenia (105 mg/m^2 N = 6, Grade 3 + 4): 0 n (%)
- TEAE related to study treatment: Nausea (105 mg/m^2 N = 6, Grade 3 + 4): 0 n (%)
- TEAE related to study treatment: Neutropenia (105 mg/m^2 N = 6, Grade 3 + 4): 6 (100) n (%)
- TEAE related to study treatment: Pyrexia (105 mg/m^2 N = 6, Grade 3 + 4): 0 n (%)
- TEAE related to study treatment: Rash (105 mg/m^2 N = 6, Grade 3 + 4): 0 n (%)
- TEAE related to study treatment: Rash maculopapular (105 mg/m^2 N = 6, Grade 3 + 4): 0 n (%)
- TEAE related to study treatment: SVE (supraventricular extrasystoles) (105 mg/m^2 N = 6, Grade 3 + 4): 0 n (%)
- TEAE related to study treatment: Stomatitis (105 mg/m^2 N = 6, Grade 3 + 4): 0 n (%)
- TEAE related to study treatment: Thrombocytopenia (105 mg/m^2 N = 6, Grade 3 + 4): 1 (16.7) n (%)
- TEAE related to study treatment: Anemia (105 mg/m^2 N = 6, Grade 4): 0 n (%)
- TEAE related to study treatment: Any (105 mg/m^2 N = 6, Grade 4): 3 (50.0) n (%)
- TEAE related to study treatment: Atrial fibrillation (105 mg/m^2 N = 6, Grade 4): 0 n (%)
- TEAE related to study treatment: Constipation (105 mg/m^2 N = 6, Grade 4): 0 n (%)
- TEAE related to study treatment: ECG QT prolonged (105 mg/m^2 N = 6, Grade 4): 0 n (%)
- TEAE related to study treatment: Fatigue (105 mg/m^2 N = 6, Grade 4): 0 n (%)
- TEAE related to study treatment: Febrile neutropenia (105 mg/m^2 N = 6, Grade 4): 0 n (%)
- TEAE related to study treatment: Headache (105 mg/m^2 N = 6, Grade 4): 0 n (%)
- TEAE related to study treatment: Hypocalcemia (105 mg/m^2 N = 6, Grade 4): 0 n (%)
- TEAE related to study treatment: Leukopenia (105 mg/m^2 N = 6, Grade 4): 1 (16.7) n (%)
- TEAE related to study treatment: Lung infection (105 mg/m^2 N = 6, Grade 4): 0 n (%)
- TEAE related to study treatment: Lymphocytopenia (105 mg/m^2 N = 6, Grade 4): 0 n (%)
- TEAE related to study treatment: Nausea (105 mg/m^2 N = 6, Grade 4): 0 n (%)
- TEAE related to study treatment: Neutropenia (105 mg/m^2 N = 6, Grade 4): 3 (50.0) n (%)
- TEAE related to study treatment: Pyrexia (105 mg/m^2 N = 6, Grade 4): 0 n (%)
- TEAE related to study treatment: Rash (105 mg/m^2 N = 6, Grade 4): 0 n (%)
- TEAE related to study treatment: Rash maculopapular (105 mg/m^2 N = 6, Grade 4): 0 n (%)
- TEAE related to study treatment: SVE (supraventricular extrasystoles) (105 mg/m^2 N = 6, Grade 4): 0 n (%)
- TEAE related to study treatment: Stomatitis (105 mg/m^2 N = 6, Grade 4): 0 n (%)
- TEAE related to study treatment: Thrombocytopenia (105 mg/m^2 N = 6, Grade 4): 0 n (%)
- Patients with at least 1 AE that led to a dose adjustment (105 mg/m^2 group): 3 patients
- Patients with at least 1 AE that led to a dose delay (105 mg/m^2 group): 3 patients
- Patients with at least 1 AE that led to dose reduction (105 mg/m^2 group (105 to 80 mg/m^2)): 1 patient
- TEAE related to study treatment: Anemia (Total N = 12, Any grade): 3 (25.0) n (%)
- TEAE related to study treatment: Any (Total N = 12, Any grade): 12 (100) n (%)
- TEAE related to study treatment: Atrial fibrillation (Total N = 12, Any grade): 1 (8.3) n (%)
- TEAE related to study treatment: Constipation (Total N = 12, Any grade): 3 (25.0) n (%)
- TEAE related to study treatment: ECG QT prolonged (Total N = 12, Any grade): 2 (16.7) n (%)
- TEAE related to study treatment: Fatigue (Total N = 12, Any grade): 2 (16.7) n (%)
- TEAE related to study treatment: Febrile neutropenia (Total N = 12, Any grade): 2 (16.7) n (%)
- TEAE related to study treatment: Headache (Total N = 12, Any grade): 1 (8.3) n (%)
- TEAE related to study treatment: Hypocalcemia (Total N = 12, Any grade): 1 (8.3) n (%)
- TEAE related to study treatment: Leukopenia (Total N = 12, Any grade): 12 (100) n (%)
- TEAE related to study treatment: Lung infection (Total N = 12, Any grade): 1 (8.3) n (%)
- TEAE related to study treatment: Lymphocytopenia (Total N = 12, Any grade): 2 (16.7) n (%)
- TEAE related to study treatment: Nausea (Total N = 12, Any grade): 2 (16.7) n (%)
- TEAE related to study treatment: Neutropenia (Total N = 12, Any grade): 11 (91.7) n (%)
- TEAE related to study treatment: Pyrexia (Total N = 12, Any grade): 2 (16.7) n (%)
- TEAE related to study treatment: Rash (Total N = 12, Any grade): 1 (8.3) n (%)
- TEAE related to study treatment: Rash maculopapular (Total N = 12, Any grade): 2 (16.7) n (%)
- TEAE related to study treatment: SVE (supraventricular extrasystoles) (Total N = 12, Any grade): 1 (8.3) n (%)
- TEAE related to study treatment: Stomatitis (Total N = 12, Any grade): 1 (8.3) n (%)
- TEAE related to study treatment: Thrombocytopenia (Total N = 12, Any grade): 8 (66.7) n (%)
- TEAE related to study treatment: Anemia (Total N = 12, Grade 3): 1 (8.3) n (%)
- TEAE related to study treatment: Any (Total N = 12, Grade 3): 5 (41.7) n (%)
- TEAE related to study treatment: Atrial fibrillation (Total N = 12, Grade 3): 0 n (%)
- TEAE related to study treatment: Constipation (Total N = 12, Grade 3): 0 n (%)
- TEAE related to study treatment: ECG QT prolonged (Total N = 12, Grade 3): 0 n (%)
- TEAE related to study treatment: Fatigue (Total N = 12, Grade 3): 0 n (%)
- TEAE related to study treatment: Febrile neutropenia (Total N = 12, Grade 3): 1 (8.3) n (%)
- TEAE related to study treatment: Headache (Total N = 12, Grade 3): 0 n (%)
- TEAE related to study treatment: Hypocalcemia (Total N = 12, Grade 3): 0 n (%)
- TEAE related to study treatment: Leukopenia (Total N = 12, Grade 3): 5 (41.7) n (%)
- TEAE related to study treatment: Lung infection (Total N = 12, Grade 3): 0 n (%)
- TEAE related to study treatment: Lymphocytopenia (Total N = 12, Grade 3): 1 (8.3) n (%)
- TEAE related to study treatment: Nausea (Total N = 12, Grade 3): 0 n (%)
- TEAE related to study treatment: Neutropenia (Total N = 12, Grade 3): 4 (33.3) n (%)
